In brackets after ≈: the same amount, converted by molar mass.

Format in all cases: functional
Test [1] has as its system Escherichia coli. The test can be described thus: Antibacterial activity against wild-type Escherichia coli AG100 harboring IS186 insertion in lon3 gene, Tn5 insertion in ycgE gene and plasmid pMPM carrying ompF gene at 26 degC by Etest method.
Test [2] concerns Escherichia coli. As to the kind of experiment: Antibacterial activity against wild-type Escherichia coli AG100 harboring IS186 insertion in lon3 gene, Tn5 insertion in ycgE gene and plasmid pMPM at 26 degC by Etest method.
The subject of test [3] is Escherichia coli. As to the kind of experiment: Antibacterial activity against ompF-deficient Escherichia coli AG100 harboring IS186 insertion in lon3 gene and Tn5 insertion in ycgE gene at 26 degC by Etest method.
In test [4] the test system is Escherichia coli. The test can be described thus: Antibacterial activity against ompF-deficient Escherichia coli AG100 harboring IS186 insertion in lon3 gene and Tn5 insertion in ycgE gene at 37 degC by Etest method.
The subject of test [5] is Escherichia coli. As to the kind of experiment: Antibacterial activity against ompF-deficient Escherichia coli AG100 at 26 degC by Etest method.
Test [6] concerns Escherichia coli. The test can be described thus: Antibacterial activity against ompF-deficient Escherichia coli AG100 at 37 degC by Etest method.
For test [7], the system named is Escherichia coli. As to the kind of experiment: Antibacterial activity against wild-type Escherichia coli AG100 harboring marR mutant gene at 26 degC by Etest method.
Test [8] concerns Escherichia coli. As to the kind of experiment: Antibacterial activity against wild-type Escherichia coli AG100 harboring marR mutant gene at 37 degC by Etest method.
Test [9] deals with Escherichia coli. As to the kind of experiment: Antibacterial activity against wild-type Escherichia coli AG100 harboring IS186 insertion in lon3 gene and Tn5 insertion in ycgE gene at 26 degC by Etest method.
In test [10] the test system is Escherichia coli. As to the kind of experiment: Antibacterial activity against wild-type Escherichia coli AG100 harboring IS186 insertion in lon3 gene and Tn5 insertion in ycgE gene at 37 degC by Etest method.
The subject of test [11] is Escherichia coli. As to the kind of experiment: Antibacterial activity against wild-type Escherichia coli AG100 harboring Tn5 insertion in ycgE gene at 37 degC by Etest method.
In test [12] the test system is Escherichia coli. The test can be described thus: Antibacterial activity against wild-type Escherichia coli AG100 harboring Tn5 insertion in ycgE gene at 26 degC by Etest method.
In test [13] the test system is Escherichia coli. The test can be described thus: Antibacterial activity against wild-type Escherichia coli AG100 harboring IS186 insertion in lon3 gene at 26 degC by Etest method.
Test [14] deals with Escherichia coli. As to the kind of experiment: Antibacterial activity against wild-type Escherichia coli AG100 harboring IS186 insertion in lon3 gene at 37 degC by Etest method.
Test [15] relates to Escherichia coli. The test can be described thus: Antibacterial activity against wild-type Escherichia coli AG100 at 26 degC by Etest method.
For test [16], the system named is Escherichia coli. As to the kind of experiment: Antibacterial activity against wild-type Escherichia coli AG100 at 37 degC by Etest method.
Test [17] concerns Escherichia coli. As to the kind of experiment: Antibacterial activity against wild-type Escherichia coli AG100 harboring IS186 insertion in lon3 gene, Tn5 insertion in ycgE gene, plasmid pET21b carrying ompF gene and pACT7SP at 26 degC by Etest method. Put shortly: (§1)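 MIC by Etest on LB agar at 26°C for the lon ycgE strain with pACT7Sp plus pET21b or pET21b-ompF; plates contained 100 μg/ml ampicillin, 50 μg/ml spectinomycin and 0.1 mM IPTG to induce OmpF; averages of at least four measurements.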

The subject of test [18] is Escherichia coli. As to the kind of experiment: Antibacterial activity against wild-type Escherichia coli AG100 harboring IS186 insertion in lon3 gene, Tn5 insertion in ycgE gene, plasmid pET21b and pACT7SP at 26 degC by Etest method. The essentials: as §1

As usually defined, the MIC is the lowest concentration that inhibits growth of the organism. Regarding `CC1(C)S[C@@H]2[C@H](NC(=O)[C@H](N)c3ccccc3)C(=O)N2[C@H]1C(=O)O` [AMPICILLIN], the MIC in test [1] was determined as 1.5 µg/mL (≈ 4.29 µM); in test [2], 2.3 µg/mL (≈ 6.58 µM); in test [3], 2.3 µg/mL (≈ 6.58 µM); in test [4], 2.2 µg/mL (≈ 6.3 µM); in test [5] it was 1.5 µg/mL (≈ 4.29 µM); in [6], 1.83 µg/mL (≈ 5.24 µM). Besides, the minimum inhibitory concentration (MIC) in test [7] amounted to 4 µg/mL (≈ 11.4 µM); in test [8], 3 µg/mL (≈ 8.59 µM); in test [9], 1.8 µg/mL (≈ 5.15 µM); in [10] it was 1.7 µg/mL (≈ 4.87 µM); in test [11], 1 µg/mL (≈ 2.86 µM); in test [12] it was 0.75 µg/mL (≈ 2.15 µM). The minimal inhibitory concentration (MIC) in test [13] was found to be 0.83 µg/mL (≈ 2.38 µM); in [14], 1 µg/mL (≈ 2.86 µM); in [15], 0.75 µg/mL (≈ 2.15 µM); in test [16], 1 µg/mL (≈ 2.86 µM).
On to `CO[C@@]1(NC(=O)Cc2cccs2)C(=O)N2C(C(=O)O)=C(COC(N)=O)CS[C@@H]21` [CEFOXITIN], for which the MIC in [1] was 1 µg/mL (≈ 2.34 µM); in test [2] it was 6 µg/mL (≈ 14 µM); in [3], 4.7 µg/mL (≈ 11 µM); in test [4] it was 3 µg/mL (≈ 7.02 µM); in test [5], 3 µg/mL (≈ 7.02 µM); in [6], 3 µg/mL (≈ 7.02 µM). The minimal inhibitory concentration (MIC) in test [7] amounted to 7.3 µg/mL (≈ 17.1 µM); in [8] it was 6 µg/mL (≈ 14 µM); in test [9] it was 4 µg/mL (≈ 9.36 µM); in test [10], 4 µg/mL (≈ 9.36 µM); in test [11], 1.7 µg/mL (≈ 3.98 µM); in [12] it was 0.92 µg/mL (≈ 2.15 µM). Moreover, the MIC in test [13] is 0.92 µg/mL (≈ 2.15 µM); in [14], 1.7 µg/mL (≈ 3.98 µM); in test [15] it was 0.75 µg/mL (≈ 1.75 µM); in test [16], 1.5 µg/mL (≈ 3.51 µM).
In the case of `CC(=O)OCC1=C(C(=O)O)N2C(=O)[C@@H](NC(=O)Cc3cccs3)[C@H]2SC1` [CEPHALOTHIN], the MIC was 2 µg/mL (≈ 5.04 µM) in [1]; 5.3 µg/mL (≈ 13.4 µM) in [2]; 6.7 µg/mL (≈ 16.9 µM) in test [3]; 4.7 µg/mL (≈ 11.9 µM) in [4]; 4.7 µg/mL (≈ 11.9 µM) in test [5]; 4.7 µg/mL (≈ 11.9 µM) in test [6]. Also, the MIC in [7] is 10.7 µg/mL (≈ 27 µM); in [8], 9.3 µg/mL (≈ 23.5 µM); in [9], 6 µg/mL (≈ 15.1 µM); in test [10], 4.7 µg/mL (≈ 11.9 µM); in [11] it was 2.3 µg/mL (≈ 5.8 µM); in test [12], 1.3 µg/mL (≈ 3.28 µM). The MIC in test [13] was 1.2 µg/mL (≈ 3.03 µM); in test [14], 2 µg/mL (≈ 5.04 µM); in test [15] it was 1 µg/mL (≈ 2.52 µM); in [16], 2 µg/mL (≈ 5.04 µM).
Consider `O=C(N[C@H](CO)[C@H](O)c1ccc([N+](=O)[O-])cc1)C(Cl)Cl` [CHLORAMPHENICOL], for which the minimal inhibitory concentration (MIC) worked out at 13.3 µg/mL (≈ 41.2 µM) in test [3]; 10.7 µg/mL (≈ 33.1 µM) in test [4]; 6 µg/mL (≈ 18.6 µM) in test [5]; 6.7 µg/mL (≈ 20.7 µM) in test [6]; 24 µg/mL (≈ 74.3 µM) in [7]; 21 µg/mL (≈ 65 µM) in test [8]. The MIC in [9] was found to be 12 µg/mL (≈ 37.1 µM); in test [10] it was 9.3 µg/mL (≈ 28.8 µM); in [11], 4 µg/mL (≈ 12.4 µM); in test [12], 4 µg/mL (≈ 12.4 µM); in test [13] it was 4 µg/mL (≈ 12.4 µM); in test [14], 4 µg/mL (≈ 12.4 µM). Also, the MIC in [15] and in [16] was 4 µg/mL (≈ 12.4 µM) throughout.
On to `C[C@H]1c2cccc(O)c2C(=O)C2=C(O)[C@]3(O)C(=O)C(C(N)=O)=C(O)[C@@H](N(C)C)[C@@H]3[C@@H](O)[C@@H]21.O` [DOXYCYCLINE], for which the MIC was 0.75 µg/mL in [17]; 2 µg/mL in [18]; 2 µg/mL in [3]; 2 µg/mL in test [4]; 2 µg/mL in test [5]; 2 µg/mL in test [6]. Also, the minimal inhibitory concentration (MIC) amounted to 3.7 µg/mL in [7]; 3.3 µg/mL in test [8]; 2 µg/mL in test [9]; 2 µg/mL in [10]; 1.17 µg/mL in test [11]; 0.83 µg/mL in test [12]. For the same molecule, the MIC in [13] is 0.75 µg/mL; in test [14], 1.17 µg/mL; in test [15], 0.5 µg/mL; in [16] it was 1 µg/mL.
`CCn1cc(C(=O)O)c(=O)c2ccc(C)nc21` [NALIDIXIC ACID]: the minimum inhibitory concentration (MIC) in test [17] turned out to be 3 µg/mL (≈ 12.9 µM); in test [18] it was 3 µg/mL (≈ 12.9 µM); in [1] it was 3 µg/mL (≈ 12.9 µM); in test [2], 3 µg/mL (≈ 12.9 µM); in test [3] it was 3.3 µg/mL (≈ 14.2 µM); in [4], 4 µg/mL (≈ 17.2 µM). Besides, the minimum inhibitory concentration (MIC) in test [5] came to 3.3 µg/mL (≈ 14.2 µM); in test [6], 4 µg/mL (≈ 17.2 µM); in test [7], 6.7 µg/mL (≈ 28.8 µM); in test [8] it was 10.7 µg/mL (≈ 46.1 µM); in [9], 3.3 µg/mL (≈ 14.2 µM); in [10], 4 µg/mL (≈ 17.2 µM). Moreover, the MIC in test [11] was found to be 4 µg/mL (≈ 17.2 µM); in test [12], 3.7 µg/mL (≈ 15.9 µM); in test [13], 3.7 µg/mL (≈ 15.9 µM); in test [14], 4 µg/mL (≈ 17.2 µM); in test [15], 4 µg/mL (≈ 17.2 µM); in [16] it was 4 µg/mL (≈ 17.2 µM).
As to `CN(C)[C@@H]1C(O)=C(C(N)=O)C(=O)[C@@]2(O)C(O)=C3C(=O)c4c(O)cccc4[C@@](C)(O)[C@H]3C[C@@H]12` [TETRACYCLINE], the MIC in [3] turned out to be 2 µg/mL (≈ 4.5 µM); in test [4], 2 µg/mL (≈ 4.5 µM); in test [5], 2 µg/mL (≈ 4.5 µM); in [6], 1.83 µg/mL (≈ 4.12 µM); in [7] it was 6 µg/mL (≈ 13.5 µM); in test [8], 4 µg/mL (≈ 9 µM). Also, the minimum inhibitory concentration (MIC) came to 2 µg/mL (≈ 4.5 µM) in test [9]; 2 µg/mL (≈ 4.5 µM) in [10]; 1 µg/mL (≈ 2.25 µM) in test [11]; 0.5 µg/mL (≈ 1.13 µM) in test [12]; 0.5 µg/mL (≈ 1.13 µM) in test [13]; 1 µg/mL (≈ 2.25 µM) in test [14]. Moreover, the MIC was found to be 0.5 µg/mL (≈ 1.13 µM) in [15] and 1 µg/mL (≈ 2.25 µM) in test [16].

Source of the values: ChEMBL document CHEMBL1649258, “Combined inactivation of lon and ycgE decreases multidrug susceptibility by reducing the amount of OmpF porin in Escherichia coli” (2009).
